The list is not random: actives were taken first. Their share in the collection is about 4.1%.
DNA FID counter = fluorescent intercalator displacement, NS3 helicase counter-screen; DNA fluorescent intercalator displacement, fluorescence; inhibition, % at 7.9 µM; 290,000 compounds, 0.17% hits; in the data active means inhibition above about 37%;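 further: higher means more ethidium bromide displaced from hairpin DNA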
T cruzi inh = T. cruzi replication inhibition | T. cruzi beta-gal in NIH3T3, luminescence, 90 h | inhibition, % (test concentration not listed) | 300,000 compounds, 1.4% hits;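 active means mean inhibition across valid replicates above about 55%, limit read from the data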;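 further: signal also drops with host cell toxicity which is not excluded here; higher percent means less beta-gal luminescence so fewer parasites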
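Incubation – ≥90 h infection period, 3 h prior cell attachment · System – NIH/3T3 fibroblasts plus reporter T. cruzi · Doses – compound pinned at 50 nL/well, DMSO · Read-out basis – percent inhibition of parasite-derived β-gal signal · Signal – luminescent β-galactosidase signal after 60 min lysis · Also added – 5000 T. cruzi trypomastigotes/well · Medium – Low-serum DMEM with 2% FBS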
MEKK2wt PB1 HTS = raises or lowers MEK5 binding to wildtype human MEKK2 PB1 domain | bead flow cytometry, Alexa488-MEK5 binding to MEKK2 WT; actives lie on both sides | binding response (% of control), % at 10 µM | 290,000 compounds, 1.1% hits; in the data active means binding response below about 67% or above about 130%
HCV NS3 hel inh = blocks Hepatitis C virus NS3 helicase unwinding; inhibition, % at 10.9 µM; 290,000 compounds, 0.56% hits; NS3 helicase DNA unwinding, Cy5 molecular beacon fluorescence; AID 1800;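 active means inhibition above the mean of all tested compounds plus 3 SD, set per campaign, cut at about 35% in these data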
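Assay system: hepatitis C virus NS3 helicase domain fragment enzyme. Also added: annealed dual-labelled DNA beacon duplex, ATP-started. Timing: 1 h reaction at 25 °C, ATP-initiated. Technique: Cy5 fluorescence at 0 and 60 min, beacon hairpin quenching. Evaluation: % inhibition of unwinding. Replication: one well per compound.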
MEKK3 PB1 HTS = MEKK3-MEK5 PB1 interaction, increase or decrease; Q99759; bead-based flow cytometry, Alexa488-MEK5 binding to MEKK3; actives lie on both sides; 0 = blocked by unlabeled MEK5, 100 = vehicle; binding response (% of control), % at 10 µM; 290,000 compounds, 1.4% hits;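 active means binding response more than 3 SD above or below the average of its plate-row segment, actives on both sides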;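 further: Alexa488 bead fluorescence after subtracting the streptavidin-only scavenger bead signal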
Target sequence (Q99759 whole entry, looked up): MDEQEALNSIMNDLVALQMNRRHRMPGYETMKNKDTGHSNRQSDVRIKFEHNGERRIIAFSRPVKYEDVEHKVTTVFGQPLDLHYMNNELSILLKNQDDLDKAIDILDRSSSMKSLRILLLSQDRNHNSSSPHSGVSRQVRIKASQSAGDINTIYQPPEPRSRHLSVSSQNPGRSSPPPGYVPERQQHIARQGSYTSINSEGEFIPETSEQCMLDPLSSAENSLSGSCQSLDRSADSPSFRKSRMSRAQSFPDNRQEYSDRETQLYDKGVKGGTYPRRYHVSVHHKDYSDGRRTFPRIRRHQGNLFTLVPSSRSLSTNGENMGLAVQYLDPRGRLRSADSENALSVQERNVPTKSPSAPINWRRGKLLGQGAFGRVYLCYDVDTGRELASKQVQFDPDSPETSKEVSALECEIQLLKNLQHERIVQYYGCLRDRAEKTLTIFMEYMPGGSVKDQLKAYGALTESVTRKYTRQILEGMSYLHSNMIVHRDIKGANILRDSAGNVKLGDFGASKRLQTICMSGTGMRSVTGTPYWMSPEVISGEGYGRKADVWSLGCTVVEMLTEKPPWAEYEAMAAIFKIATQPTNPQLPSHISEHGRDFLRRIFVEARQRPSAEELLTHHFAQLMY
MEKK2 mut-MEK5 = signal of MEK5 binding to mutant human MEKK2 PB1 domain; bead flow cytometry, Alexa488-MEK5 binding to MEKK2 mutant; percent response, % at 10 µM; 290,000 compounds, 0.35% hits; AID 1530; in the data active means percent response above about 24%, passing the limit was not always enough
Numbers stand for hits; - = inactive; . = no result shown; ! = repeats disagree; [ ] = remark or other dose.

SMILES	DNA FID counter	T cruzi inh	MEKK2wt PB1 HTS	HCV NS3 hel inh	MEKK3 PB1 HTS	MEKK2 mut-MEK5
CCCOc1ccc(NC(=O)CC2Nc3ccccc3NC2=O)cc1 (configuration not stated)	-	-	-	-	-	-
O=C1NN(c2cccc(Br)c2)C(=O)/C1=C\c1ccc(O)cc1	-	-	-	-	-	-
CC(C)(CO)CNC1CCCN(C2Cc3ccccc3C2)C1 (configuration not stated)	-	66	-	-	-	-
COc1ccc(C)cc1NC(=O)c1ccc([N+](=O)[O-])cc1[N+](=O)[O-]	-	71	-	-	-	-
CCN(C(=O)c1cc2c(=O)[nH]c3ccc(C)cc3c2s1)c1cccc(C)c1	-	56	-	-	-	-
CC1(C)Cc2c(sc(NC(=O)c3ccc(C(=O)c4ccccc4)cc3)c2C#N)C(C)(C)N1	38	-	-	-	-	-
Cc1ccc(S(=O)(=O)N2CCN(C(=O)CCC(=O)NCc3ccc(F)cc3)CC2)cc1	-	-	-	-	-	-
NS(=O)(=O)c1ccc(NC(=S)NC2CC2)cc1	-	-	-	-	-	-
Cc1cccc(OCC(O)Cn2c(=N)n(CCN3CCCCC3)c3ccccc32)c1 (configuration not stated)	39	-	-	-	-	-
CCCC(=O)NC(c1ccco1)c1cc(Cl)c2cccnc2c1O (configuration not stated)	-	62	-	-	-	-
CCOC(=O)c1sc2nc(N3CCOCC3)c3c(c2c1N)CCCC3	-	-	-	-	-	-
C=CCc1cc(Cl)ccc1OCCCNC(C)C	-	-	-	-	-	-
O=C(c1cc(COc2cccc3cnccc23)on1)N1CCC(c2ccccc2Cl)C1 (configuration not stated)	-	63	-	-	-	-
Fc1ccc(CNc2nc(-c3ccccc3)nc3ccccc23)cc1	-	57	-	-	-	-
CC(=O)NCCCC(=O)NN1C(=S)N(Cc2ccccc2)C(=O)C1CC(=O)Nc1cccc(C)c1 (configuration not stated)	-	-	-	-	-	-
O=C1CC(NS(=O)(=O)c2ccc([N+](=O)[O-])cc2)CN1c1cccc(F)c1 (configuration not stated)	.	64.8	.	.	.	.
O=C(Nc1nnc(C2CC2)o1)c1ccc(S(=O)(=O)N2CCCc3ccccc32)cc1	.	59	.	.	.	.
Cc1ccc(NC(=O)c2nc[nH]c2C(=O)N2CCC(C)CC2)cc1	.	-	-	.	-	-
COc1ccc(NS(=O)(=O)c2ccc3ccccc3c2)c2ncccc12	-	57	-	-	-	-
CC(C)c1ccc(NC(=O)c2cc3c(=O)n(C)c4ccccc4c3n2C)cc1	-	60	-	-	-	-
COC(=O)c1ccc(-c2sc3nc(N4CCOCC4)c4c(c3c2N)CCCC4)o1	-	67	-	-	-	-
Cc1nn(C)cc1S(=O)(=O)Nc1cccc(Cl)c1	-	-	-	-	-	-
CC(=O)Nc1sc2c(c1-c1nc3ccccc3s1)CCN(C(C)C)C2	60.4	.	-	-	-	-
CC(OC(=O)CCCN=C1NS(=O)(=O)c2ccccc21)C(=O)Nc1ccc(F)c(F)c1F (configuration not stated)	.	-	.	.	.	.
C/C(=N\NC(=O)c1cc(Br)ccc1O)c1ccccn1	-	-	-	-	-	-
SMILES	DNA FID counter	T cruzi inh	MEKK2wt PB1 HTS	HCV NS3 hel inh	MEKK3 PB1 HTS	MEKK2 mut-MEK5
Cc1ccc(N2C(=O)C3CC(c4ccccc4)=C4C5C=CC(C6C(=O)N(c7ccc(C)cc7C)C(=O)C56)C4C3C2=O)c(C)c1 (configuration not stated)	-	59.3	-	-	-	-
CC(C)(C)c1ccccc1OCCCCCn1ccnc1	-	61.2	-	-	-	-
Cc1ccc(NC(=O)CSc2nc(O)cc(=O)n2C)cc1	-	-	-	-	-	-
COc1ccc(NC(=S)N(CCN(C)C)C(C)c2ccco2)cc1Cl (configuration not stated)	-	-	-	-	-	-
COC(=O)N/N=C/c1cc(Cl)c(OCc2ccccc2F)c(OC)c1	-	-	-	-	-	-
COc1ccc(OCC(=O)N2CCC3(CC2)CC(=O)c2ccccc2O3)cc1	.	-	.	.	.	.
Cc1[nH]n(-c2ccc([N+](=O)[O-])cc2)c(=O)c1C=NCCN1CCN(C(=O)c2ccc(Br)cc2)CC1	-	66	-	-	-	-
CSc1sc(C(=O)O)c2c1C(=O)CC(C)(C)C2	.	-	-	.	-	-
COc1ccc2c(c1OC)C(=O)OC2C1c2c(cc3c(c2OC)OCO3)CCN1C (configuration not stated)	-	-	-	-	-	-
O=C(NCCc1ccco1)C(=O)NCC1OCCCN1S(=O)(=O)c1ccccc1 (configuration not stated)	-	-	-	-	-	-
CCCCCCOc1ccc(N2C(=O)CC(NCCc3ccc(S(N)(=O)=O)cc3)C2=O)cc1 (configuration not stated)	-	-	-	-	-	-
CCCCn1c(=N)n(CC(=O)C(C)(C)C)c2ccccc21	-	62	-	-	-	-
CCOc1ccc(-c2nc(CCl)cs2)cc1OC	-	-	-	-	-	-
COc1ccc(N(C(=O)CNC(=O)c2ccco2)C(C(=O)NCC2CCCO2)c2ccccc2)cc1 (configuration not stated)	-	-	-	-	-	-
CCOC(=O)c1ccc(NC(=O)N2CCN(c3cccc(OC)c3)CC2)cc1	-	-	-	-	-	-
Cc1ccc(-c2cc(C(F)F)n3ncc(C(=O)N4CCc5ccccc5C4)c3n2)cc1	-	58	-	-	-	-
CC(COc1cccc2ccccc12)CN1CCN(C)CC1 (configuration not stated)	-	66	-	-	-	-
CCC1CCCCN1CCCNC(=O)c1ccc2c(c1)c(C)c(C)n2CC (configuration not stated)	-	-	50	-	-	-
CC(C)COc1ccc(C(=O)Nc2scc(-c3ccc(Cl)cc3Cl)c2C(N)=O)cc1	-	55.1	.	-	.	.
Cc1ccccc1C1C(C#N)=C2N=C(N)c3c(sc4c3CCCCC4)N2C2=C1C(=O)CC(C)(C)C2 (configuration not stated)	-	57.6	-	-	-	-
CN1CCc2c(sc(NC(=O)c3cc4cc([N+](=O)[O-])ccc4s3)c2C(N)=O)C1	-	68.7	-	-	-	-

High-throughput results from PubChem BioAssay.
